# This is a sample that favours compounds with a hit; in the whole collection about 5.1% have one here.
# NF-kB expr up: raises NF-kB expression in human neuronal cells | NF-kB reporter expression; active compounds read high | fold change at 12.5 µM | hit rate 1.6% among 190,000 | AID 1239; in the data active = fold change above about 3.3
# APP 5'UTR act: APP 5'UTR luciferase reporter activation | SH-SY5Y APP 5'UTR luciferase reporter, luminescence; zero percent = DMSO vehicle wells | activation, % at 2 µM | hit rate 1% among 190,000 | AID 1276;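 active = activation above a set limit, based on mean plus 3 SD of controls, cut at about 140% in these data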
# STAT1 act: activators of IFN-gamma induced STAT1 signaling | NIH 3T3 STAT1-luciferase reporter, luminescence; 100% = IFN-gamma alone, no compound | activation (% of control), % at 5.5 µM | hit rate 2.6% among 200,000;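 active = activation above the screen-wide mean activation plus 3 SD, cut at about 130% in these data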;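 also: raw ratio to IFN-gamma control signal so 100% means no change and 0% no light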
# STAT1 blocker: STAT1 signaling inhibition. AID 920. hit rate 0.35% among 200,000. NIH 3T3 STAT1-luciferase reporter, IFN-gamma, luminescence. inhibition, % at 5.5 µM;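 active = inhibition above a set limit, the mean inhibition across all tested compounds plus 3 SD, cut at about 34% in these data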;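 also: 0% = IFN-gamma with DMSO and 100% = IFN-gamma with 300 µM nifuroxazide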
# STAT3 activator: activators of IL-6 induced STAT3 signaling; activation (% of control), % at 5.6 µM; AID 871; U3A cells, IL-6 STAT3-luciferase reporter, luminescence; 100% = signal with IL-6 EC80 alone; hit rate 0.91% among 190,000;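 active = activation above the screen-wide mean of compound activation plus 3 SD, cut at about 130% in these data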;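 also: 0% = background luminescence of wells with medium and substrate only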
#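 Material: STAT1-lacking human U3A cells, STAT3 luciferase reporter | Benchmarks: IL-6-only wells as 100% reference | Probe or stimulus: IL-6 (33 ng/mL) | Timing: Compound 1 h, then IL-6 6 h at 37 °C | Detection: Luminescence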
# STAT3 inh: inhibitors of IL-6 induced STAT3 signaling; U3A cells, IL-6 STAT3-luciferase reporter, luminescence; host cell line lacks STAT1; inhibition, % at 5.5 µM; hit rate 0.89% among 190,000;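 active = inhibition above the mean inhibition across all screened compounds plus 3 SD, cut at about 44% in these data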;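 also: 0% = DMSO only wells and 100% = 100 µM nifuroxazide control wells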
# Numbers without * were called inactive; x = not tested or not shown.
SMILES,NF-kB expr up,APP 5'UTR act,STAT1 act,STAT1 blocker,STAT3 activator,STAT3 inh
COc1ccc(-n2c(Cc3cccn3C)nnc2SCC(=O)Nc2ccc(C)c(Cl)c2)cc1,0.63,10,95,6,106,-7
CC(=O)NCC1CCCN(Cc2cn(-c3ccccc3)nc2-c2ccc3c(c2)OCO3)C1 (centres undefined),0.94,14,96,2,99,4
O=C(Nc1ccc(F)c(F)c1)c1cnc(-c2ccccc2)nc1-c1ccccc1,1.1,-8,104,-5,102,3
CCCc1ccc(OCc2nc(-c3ccc(NC(=O)c4cccs4)cc3)no2)cc1,1.7,40,126,-29,105,-6
CCOC(=O)c1ccc(CC2S/C(=C(\C#N)C(C)=O)NC2=O)cc1 (centres undefined),3.5*,-12,103,-2,109,-11
CCN(CC)S(=O)(=O)c1cc(C(=O)NC2CCCCC2)ccc1C,2,106,129*,-30,103,4
COc1ccc(C2=NOC(CN3C(=O)c4ccccc4S3(=O)=O)C2)cc1 (centres undefined),5.5*,137*,148*,-50,90,15
Cc1[nH]n(-c2cccc(Cl)c2)c(=O)c1-c1ccccc1,1,-12,99,-1,115,-17
NC(=O)C1CCN(C(=O)C2c3ccccc3C(=O)N3CCc4ccccc4C23)CC1 (centres undefined),1,-6,97,3,118,-16
CCN(CC)c1nc(SCCOC(=O)Nc2ccccc2)nc(N(CC)CC)n1,1.6,4,110,-5,95,8
CCc1ccc(OCCNC(=O)c2ccccc2SCc2ccccc2)cc1,0.66,0,95,6,134*,-27
Cc1c(/C(O)=C2/C(=O)C(=O)N(Cc3cccnc3)C2c2cccs2)cnn1-c1ccccc1 (centres undefined),0.5,141*,141*,-44,79,24
O=c1/c(=C\c2cccn2-c2ccccc2)sc2nc3ccccc3n12,0.67,75,108,-8,99,8
CCOC(=O)c1c(-c2ccc(-c3ccccc3)cc2)csc1NC(=O)C1C2CCC(O2)C1C(=O)O (centres undefined),1.1,4,99,1,107,2
CCCCCOC(=O)c1[nH]c2c(c1C)C(=O)CC(c1ccco1)C2 (centres undefined),5.2*,-95,102,-2,121,-25
CC(=O)c1ccc(NC2c3ncccc3C(=O)N2Cc2ccc(F)cc2)cc1 (centres undefined),1,-11,102,-2,108,-6
CCOC(=O)c1cnn(-c2ccccc2)c1N,1.9,13,99,1,96,5
CC(=O)Nc1nc(-c2ccc3c(c2)CCO3)cs1,2.6,80,141*,-44,82,28
Cc1cc(C(=O)CN2C(=O)C3CC=CCC3C2=O)c(C)n1-c1ccccc1 (centres undefined),2.2,184*,138*,-43,90,18
CCOC(=O)CN(C(=O)CNC(=O)c1ccco1)C(C(=O)NC1CCCCC1)c1cccc(OC)c1 (centres undefined),1.2,x,x,x,x,x
Brc1ccc(COc2ncnc3ccccc23)cc1,1.7,-14,103,-4,98,2
Cc1cccc(NC(=S)NNC(=O)c2ccc3c(c2)OCO3)c1,1.1,133,120,-23,91,11
O=C(O/N=C1/CCCc2occc21)c1ccc(F)cc1,1.4,-19,114,-15,97,5
CCOC(=O)c1nc(NCCc2ccccc2)sc1C,2.4,15,132*,-34,99,6
CCOC(=O)Cn1cncc1-c1ccc([N+](=O)[O-])cc1,1.8,6,130*,-34,90,16
SMILES,NF-kB expr up,APP 5'UTR act,STAT1 act,STAT1 blocker,STAT3 activator,STAT3 inh
O=C(Nc1ccc2c(c1)OCO2)Nc1ccccn1,2.7,82,148*,-53,90,16
CCNc1nc(-c2ccc(Cl)cc2)cs1,3.8*,148*,149*,-51,90,17
Cc1cc(C(=O)COc2cccnc2[N+](=O)[O-])c(C)n1Cc1cccs1,1.1,1,87,13,75,32
CN(C)/C=N/c1ncn(-c2ncc(C(F)(F)F)cc2Cl)n1,0.81,77,133*,-36,109,-7
O=C/C(=C\Nc1ccccn1)c1nc2cc(Cl)ccc2o1,1.2,-10,109,-10,135*,-40
COc1ccc(OC(=O)c2cccc([N+](=O)[O-])c2)c(C(=O)/C=C/c2cccs2)c1,3.4*,-11,102,-2,97,10
O=S(=O)(c1ccc2c(c1)OCCO2)N1CCN(c2ncnc3sccc23)CC1,0.78,1,65,38*,51,61*
O=C(Nc1ccc(SC(F)F)cc1)c1ccc(F)cc1,4.7*,107,137*,-39,84,20
Cc1sc(NC(=O)c2ccc(Cl)s2)c(C(N)=O)c1C,5.3*,142*,167*,-81,159*,-67
O=C(Nc1ncccc1Cl)c1ccccc1F,1.2,20,117,-19,94,5
Nc1nc(-c2ccc3c(c2)CCO3)cs1,1.7,45,125,-27,110,-5
NNC(=O)Cn1cnc2ccccc21,1,3,104,-5,106,2
CCOc1ccc(/C=C/C2=NNC(=O)CC2)cc1,2,51,129*,-31,98,4
COc1ccc(/C=N/Nc2ccccn2)c(OC)c1OC,1,36,115,-17,94,10
O=C1CCCC2=C1C(c1cccs1)Nc1ccccc1N2 (centres undefined),1.8,1,101,-1,97,2
Cc1ccc(-n2c(C)cc(C(=O)COC(=O)c3c(C)noc3C)c2C)cc1,3.5*,72,129*,-32,89,16
O=C(OCc1cc2ccccc2[nH]c1=O)c1ccco1,1.2,-21,95,5,103,1
COc1ccc2nc3sc(C(=O)NCCN4CCc5ccccc5C4)cc3cc2c1,1.9,-4,129*,-32,107,-11
O=C(N/N=C\CCc1ccccc1)c1ccco1,1.2,43,134*,-38,108,-9
COc1cccc(-c2nc(N3CCN(c4ccccc4)CC3)c3ccccc3n2)c1O,0.94,-4,94,7,115,-8
O=C(Nc1ccc2c(c1)OCCO2)c1ccc2ccccc2n1,9.2*,220*,137*,-42,130,-23
CCOC(=O)CSc1ccc(-c2nc3cc(C)c(C)cc3[nH]2)cn1,0.88,16,110,-11,90,15
O=C(Nc1cccnc1)c1ccc(-c2ccc(Cl)cc2)o1,1.9,30,127,-30,95,8
Nc1cc(-c2cccc([N+](=O)[O-])c2)[nH]n1,0.84,7,96,5,103,-8
CCOC(=O)c1cc(CC)sc1/N=C/C1C(=O)CCCC1=O,0.96,16,101,-4,101,0
